Experimental data taken from the M2OR odorant receptor database.

These compounds were tested against T1, OR1F12P (Homo sapiens) (UniProt Q8NHA8). Conditions: stereoisomer not certain.
T1 sequence (whole entry): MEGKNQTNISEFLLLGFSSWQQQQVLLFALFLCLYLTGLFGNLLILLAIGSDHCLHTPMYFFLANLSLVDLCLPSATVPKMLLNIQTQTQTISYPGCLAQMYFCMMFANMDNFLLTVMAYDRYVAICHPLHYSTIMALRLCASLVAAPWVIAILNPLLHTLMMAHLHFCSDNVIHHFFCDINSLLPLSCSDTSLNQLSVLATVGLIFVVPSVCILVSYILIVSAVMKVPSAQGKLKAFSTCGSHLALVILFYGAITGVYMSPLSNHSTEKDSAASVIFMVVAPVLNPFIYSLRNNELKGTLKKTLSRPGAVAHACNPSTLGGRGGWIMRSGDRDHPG
How it was run: (§1)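 Transient luciferase assays in mammalian cell lines were common, though methods varied by source. The values come from published papers and their supplementary material, with extra details from the original authors when needed. Responsive refers to a measured signal the original authors judged statistically different from baseline, and non-responsive (inactive) to the remainder.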

Odorant receptor agonist call, inactive:
CCCCCC(=O)C(C)C(C)=O (configuration not stated), CC1CCCCCCCCCCCCC(=O)C1 (configuration not stated), CC(=O)c1c(C)c([N+](=O)[O-])c(C(C)(C)C)c([N+](=O)[O-])c1C, CCCC(S)CCOC(C)=O (configuration not stated), CCCCCCC=CCCC=O, Cc1cnc(C)c(C)n1, CCC1OC(C)=C(O)C1=O (configuration not stated), CCCCCC(S)C(C)CO (configuration not stated), CC(CO)CS (configuration not stated), CC1=C(O)C(=O)OC1C (configuration not stated), CCC(S)C(C)CO (configuration not stated), CC1=NC(C)C(C)S1 (configuration not stated), CCC1OC(=O)C(O)=C1C (configuration not stated), CC1=C(O)C(=O)C(C)O1 (configuration not stated), CCCCC(S)C(C)CO (configuration not stated)

The compounds below were run on T2, OR1F1. Conditions: stereoisomer not certain.
T2 sequence (whole entry): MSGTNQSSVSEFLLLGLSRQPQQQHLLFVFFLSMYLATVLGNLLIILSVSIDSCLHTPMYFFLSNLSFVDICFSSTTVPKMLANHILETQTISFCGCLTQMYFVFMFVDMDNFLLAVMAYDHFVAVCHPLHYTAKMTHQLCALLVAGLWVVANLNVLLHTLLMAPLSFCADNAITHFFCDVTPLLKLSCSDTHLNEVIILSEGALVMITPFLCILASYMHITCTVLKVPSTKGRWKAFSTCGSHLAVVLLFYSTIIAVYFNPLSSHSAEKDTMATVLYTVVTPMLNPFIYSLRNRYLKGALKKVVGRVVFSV
How it was run: as §1

Odorant receptor agonist call, inactive:
O=CN1CCCCC1, CCCC(S)CCOC(C)=O (configuration not stated), CCCCCCC=CCCC=O, Cc1cnc(C)c(C)n1, CCC1OC(C)=C(O)C1=O (configuration not stated), CC1=C(O)C(=O)OC1C (configuration not stated), CC1=NC(C)C(C)S1 (configuration not stated), CCC1OC(=O)C(O)=C1C (configuration not stated), CC1=C(O)C(=O)C(C)O1 (configuration not stated)

These compounds were tested against T3, OR1G1 (Homo sapiens) (UniProt P47890). Conditions: stereoisomer not certain.
T3 sequence (whole entry): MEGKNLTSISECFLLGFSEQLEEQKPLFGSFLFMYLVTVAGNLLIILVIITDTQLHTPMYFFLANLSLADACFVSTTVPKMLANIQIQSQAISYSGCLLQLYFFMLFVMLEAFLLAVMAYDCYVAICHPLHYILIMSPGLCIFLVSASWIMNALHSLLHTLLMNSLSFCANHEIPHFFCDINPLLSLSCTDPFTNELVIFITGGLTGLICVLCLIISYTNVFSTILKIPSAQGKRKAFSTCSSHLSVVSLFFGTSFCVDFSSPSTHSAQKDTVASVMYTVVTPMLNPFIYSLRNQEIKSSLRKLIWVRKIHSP
How it was run: as §1

Odorant receptor agonist call, inactive:
CCCCCC(=O)C(C)C(C)=O (configuration not stated), CC1CCCCCCCCCCCCC(=O)C1 (configuration not stated), CCCCCCCCC(C)=O, CCCCOC(=O)CCC, CCOC(=O)C(C)C, CC(=O)c1c(C)c([N+](=O)[O-])c(C(C)(C)C)c([N+](=O)[O-])c1C, CCCCCCCCCCCC=O, CCCCCCC(C)=O, CCCC(S)CCOC(C)=O (configuration not stated), CCCCCCC=CCCC=O, Cc1cnc(C)c(C)n1, CC(=O)C=CC1=C(C)CCCC1(C)C, CC(CC=O)c1ccc(C(C)(C)C)cc1 (configuration not stated), CCC1OC(C)=C(O)C1=O (configuration not stated), C=CC(C)(CCC=C(C)C)OC(C)=O (configuration not stated), CCCCCC(=O)CC, CCCCCC(S)C(C)CO (configuration not stated), CC(C)(C)C1CCCCC1OCCCCO (configuration not stated), CC(CO)CS (configuration not stated), CC1=C(O)C(=O)OC1C (configuration not stated), CSC, CCC(S)C(C)CO (configuration not stated), CC1=NC(C)C(C)S1 (configuration not stated), CCC1OC(=O)C(O)=C1C (configuration not stated), CC1=C(O)C(=O)C(C)O1 (configuration not stated), c1ccc2[nH]ccc2c1, CCCCC(S)C(C)CO (configuration not stated)

Odorant receptor agonist call, active:
CCCCCC(O)CC (configuration not stated), CCCCCCCC(=O)OC, CCCCC(CC)CO (configuration not stated), CCCCCCCCC(=O)OC, CC(=O)C(C)O (configuration not stated)

These compounds were tested against T4, OR1I1 (Homo sapiens) (UniProt O60431). Conditions: stereoisomer not certain.
T4 sequence (whole entry): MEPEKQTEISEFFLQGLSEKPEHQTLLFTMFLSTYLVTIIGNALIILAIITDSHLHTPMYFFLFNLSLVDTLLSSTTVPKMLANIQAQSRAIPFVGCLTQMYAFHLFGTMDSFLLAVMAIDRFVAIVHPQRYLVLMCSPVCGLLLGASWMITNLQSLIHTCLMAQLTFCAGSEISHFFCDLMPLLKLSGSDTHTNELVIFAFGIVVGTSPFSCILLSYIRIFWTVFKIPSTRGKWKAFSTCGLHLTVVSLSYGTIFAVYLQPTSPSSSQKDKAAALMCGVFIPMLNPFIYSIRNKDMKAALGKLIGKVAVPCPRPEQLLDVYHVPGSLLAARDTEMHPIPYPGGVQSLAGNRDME
How it was run: as §1

Odorant receptor agonist call, inactive:
CCCCCC(=O)C(C)C(C)=O (configuration not stated), CC1CCCCCCCCCCCCC(=O)C1 (configuration not stated), CC(=O)c1c(C)c([N+](=O)[O-])c(C(C)(C)C)c([N+](=O)[O-])c1C, CCCC(S)CCOC(C)=O (configuration not stated), CCCCCCC=CCCC=O, Cc1cnc(C)c(C)n1, CCC1OC(C)=C(O)C1=O (configuration not stated), CCCCCC(S)C(C)CO (configuration not stated), CC(CO)CS (configuration not stated), CC1=C(O)C(=O)OC1C (configuration not stated), CCC(S)C(C)CO (configuration not stated), CC1=NC(C)C(C)S1 (configuration not stated), CCC1OC(=O)C(O)=C1C (configuration not stated), CC1=C(O)C(=O)C(C)O1 (configuration not stated), CCCCC(S)C(C)CO (configuration not stated)

What follows are compounds tested against T5, OR1J1 (Homo sapiens) (UniProt Q8NGS3). Conditions: stereoisomer not certain.
T5 sequence (whole entry): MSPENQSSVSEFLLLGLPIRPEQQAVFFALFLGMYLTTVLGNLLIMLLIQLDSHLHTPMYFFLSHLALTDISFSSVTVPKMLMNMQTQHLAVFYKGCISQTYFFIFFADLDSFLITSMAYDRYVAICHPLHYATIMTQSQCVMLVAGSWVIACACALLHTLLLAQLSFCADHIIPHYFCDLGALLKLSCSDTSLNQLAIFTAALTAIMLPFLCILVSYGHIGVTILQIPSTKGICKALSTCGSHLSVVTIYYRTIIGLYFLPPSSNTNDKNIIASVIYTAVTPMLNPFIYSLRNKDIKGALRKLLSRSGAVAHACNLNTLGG
How it was run: as §1

Odorant receptor agonist call, inactive:
CCCCCC(=O)C(C)C(C)=O (configuration not stated), CC1CCCCCCCCCCCCC(=O)C1 (configuration not stated), CC(=O)c1c(C)c([N+](=O)[O-])c(C(C)(C)C)c([N+](=O)[O-])c1C, CCCC(S)CCOC(C)=O (configuration not stated), CCCCCCC=CCCC=O, Cc1cnc(C)c(C)n1, CCC1OC(C)=C(O)C1=O (configuration not stated), CCCCCC(S)C(C)CO (configuration not stated), CC(CO)CS (configuration not stated), CC1=C(O)C(=O)OC1C (configuration not stated), CCC(S)C(C)CO (configuration not stated), CC1=NC(C)C(C)S1 (configuration not stated), CCC1OC(=O)C(O)=C1C (configuration not stated), CC1=C(O)C(=O)C(C)O1 (configuration not stated), CCCCC(S)C(C)CO (configuration not stated)

What follows are compounds tested against T6, OR1J2 (Homo sapiens) (UniProt Q8NGS2). Conditions: stereoisomer not certain.
T6 sequence (whole entry): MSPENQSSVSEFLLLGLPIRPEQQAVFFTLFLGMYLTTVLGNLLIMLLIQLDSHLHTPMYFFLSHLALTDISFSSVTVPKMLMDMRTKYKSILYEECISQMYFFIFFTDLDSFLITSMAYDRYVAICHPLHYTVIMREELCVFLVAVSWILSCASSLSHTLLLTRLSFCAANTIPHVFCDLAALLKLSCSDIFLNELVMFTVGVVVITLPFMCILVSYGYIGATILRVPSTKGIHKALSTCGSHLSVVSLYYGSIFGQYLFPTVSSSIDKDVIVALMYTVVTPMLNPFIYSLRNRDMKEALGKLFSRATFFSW
How it was run: as §1

Odorant receptor agonist call, inactive:
CCCCCC(=O)C(C)C(C)=O (configuration not stated), CCCC(S)CCOC(C)=O (configuration not stated), CCCCCCC=CCCC=O, Cc1cnc(C)c(C)n1, CCC1OC(C)=C(O)C1=O (configuration not stated), CCCCCC(S)C(C)CO (configuration not stated), CC(CO)CS (configuration not stated), CC1=C(O)C(=O)OC1C (configuration not stated), CCC(S)C(C)CO (configuration not stated), CC1=NC(C)C(C)S1 (configuration not stated), CCC1OC(=O)C(O)=C1C (configuration not stated), CC1=C(O)C(=O)C(C)O1 (configuration not stated), CCCCC(S)C(C)CO (configuration not stated)

The compounds below were run against T7, OR1J4 (Homo sapiens) (UniProt Q8NGS1). Conditions: stereoisomer not certain.
T7 sequence (whole entry): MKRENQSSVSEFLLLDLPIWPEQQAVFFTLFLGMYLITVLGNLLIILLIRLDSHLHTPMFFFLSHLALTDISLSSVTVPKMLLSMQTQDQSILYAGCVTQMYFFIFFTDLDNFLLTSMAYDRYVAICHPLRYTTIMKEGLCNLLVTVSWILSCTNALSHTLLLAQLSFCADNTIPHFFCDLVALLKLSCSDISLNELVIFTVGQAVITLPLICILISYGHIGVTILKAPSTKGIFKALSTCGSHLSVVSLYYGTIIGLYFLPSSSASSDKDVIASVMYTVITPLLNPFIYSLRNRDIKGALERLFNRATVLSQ
How it was run: as §1

Odorant receptor agonist call, active:
CCCCC(S)C(C)CO (configuration not stated)

Odorant receptor agonist call, inactive:
CCCCCC(=O)C(C)C(C)=O (configuration not stated), CCCC(S)CCOC(C)=O (configuration not stated), CCCCCCC=CCCC=O, Cc1cnc(C)c(C)n1, CCC1OC(C)=C(O)C1=O (configuration not stated), CCCCCC(S)C(C)CO (configuration not stated), CC(CO)CS (configuration not stated), CC1=C(O)C(=O)OC1C (configuration not stated), CCC(S)C(C)CO (configuration not stated), CC1=NC(C)C(C)S1 (configuration not stated), CCC1OC(=O)C(O)=C1C (configuration not stated), CC1=C(O)C(=O)C(C)O1 (configuration not stated)
